Assay outcomes: PubChem, several laboratories
EP2 mod: EP2 receptor modulators, cAMP readout, primary screen, cell-based, HTRF cAMP, PGE2 stimulation; hit rate 0.83% among 260,000; Prostaglandin E2 receptor EP2 subtype (Homo sapiens), P43116; EP2-expressing cells, cAMP HTRF FRET, PGE2 co-stimulation; AID 940, 2007; induction, % at 25 µM;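 active = compounds whose cAMP rise, as percent of the full-agonist control response, exceeds 60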;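 also: rat C6 glioma line stably carrying human EP2 under a CMV promoter; the protocol text gives 20 µM as final concentration; 100% = response of wells given 1 µM PGE2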
Target sequence (P43116 whole entry, looked up): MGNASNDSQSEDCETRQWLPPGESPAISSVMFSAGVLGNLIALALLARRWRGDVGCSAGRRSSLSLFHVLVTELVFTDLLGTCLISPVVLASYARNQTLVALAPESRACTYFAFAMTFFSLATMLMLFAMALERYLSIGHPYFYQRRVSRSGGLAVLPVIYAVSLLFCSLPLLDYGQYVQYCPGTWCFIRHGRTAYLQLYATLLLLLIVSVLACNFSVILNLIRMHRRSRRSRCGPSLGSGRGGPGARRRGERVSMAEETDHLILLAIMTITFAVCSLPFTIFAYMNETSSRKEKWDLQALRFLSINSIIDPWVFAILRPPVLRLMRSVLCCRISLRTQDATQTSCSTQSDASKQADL
Tb hexokinase: Trypanosoma brucei hexokinase 1 inhibitors, primary screen, biochemical, G6PDH-coupled NADH absorbance, MLSCN library; recombinant TbHK1, G6PDH-coupled NADH A340; inhibition, % at 10 µM; hexokinase 1 [Trypanosoma brucei]; hit rate 0.11% among 220,000;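 active = inhibition of 50% or more in the single-dose primary screen; inactive = inhibition below 50%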
EP2 antag: human EP2 receptor antagonists, primary screen, TR-FRET cAMP, C6 glioma cells | Prostaglandin E2 receptor EP2 subtype (Homo sapiens), P43116 | C6 glioma cells expressing human EP2; cells stimulated with saturating PGE2 | inhibition, % at 25 µM | hit rate 0.52% among 260,000 | AID 1422, 2008;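 active = percent inhibition above 40 after rounding to a whole number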;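 also: rat C6 glioma host cells with rolipram phosphodiesterase inhibitor present; the protocol text gives 20 µM as final concentration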
Efa HMGR inh: inhibitors of E. faecalis class II HMGR, primary screen, biochemical, Enterococcus faecalis | purified E. faecalis HMGR, NADPH absorbance 340 nm kinetic | inhibition, % at 10 µM | hit rate 0.41% among 190,000 | AID 1066, 2008;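 active = inhibition above a set limit, the median over all tested compounds plus 3 SD, cut at about 9.5% in these data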;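 also: enzyme runs in reverse so mevalonate oxidation gives rising NADPH absorbance; 0% = complete reaction with DMSO and 100% = background rate lacking mevalonate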
MT stabilizer: microtubule stabilizers in HeLa cells, primary screen, imaging, high-content imaging; HeLa tubulin immunostaining HCS, 24 h; share of cells brighter than vehicle mean+2SD; % tubulin-high responders, % at 10 µM; hit rate 0.83% among 200,000; AID 2205, 2009;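 active = plate Z-score above 3 for both tubulin-high and condensed-nucleus cell shares, with cell loss under 80%, at 10 µM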;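 also: anti alpha tubulin signal scored within the nucleus-defined area of each cell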
b-catenin transl: modulators of beta-catenin nuclear translocation, primary screen, imaging, HeLa cells, immunofluorescence, high-content | hit rate 0.3% among 190,000 | nuclear translocation activity, % at 5 µM;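 active = nuclear translocation activity above 50% at 5 µM, with a well cell count of 50 or more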;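 also: per-cell ratio of nuclear to cytoplasmic median beta-catenin stain intensity; plate controls were DMSO negative control for no effect and GSK-3 inhibitor IX positive control for full effect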
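Test system: human HeLa cell line; Doses: 5 µM primary, 0.02–20 µM confirmation; Incubation: 24 h compound exposure, 37°C; Detection: beta-catenin immunofluorescence imaging with DAPI; Read-out: beta-catenin nuclear/cytoplasmic ratio, % activation.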
EP2 cAMP induct: cAMP induction in EP2, EP4, beta2-AR and parental cells, confirmation, counter-screen for EP2 modulator project, cell-based, five parallel assays, C6 glioma, HEK293; shares compounds with EP2 mod; cAMP HTRF induction; plus low (about EC15) PGE2 agonist; calls only at 20 µM (by protocol); hit rate 47% among 1,300; AID 1080, 2008;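 active = cAMP induction above 50% in the main assay while under 30% in all four parallel counter assays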;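 also: rat C6 glioma cells stably expressing human EP2 receptor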
The depositor's hits bear a star; i = inactive; · = no result given; + = active, no number. An excerpt weighted towards active compounds, which were near 2.4% of everything screened.

SMILES	EP2 mod	Tb hexokinase	EP2 antag	Efa HMGR inh	MT stabilizer	b-catenin transl	EP2 cAMP induct
O=C(Cn1cc(C(=O)c2ccccc2)c2ccccc21)NC1CCCC1	-6.6	·	11.3	·	·	·	·
Cc1cccc(/C=C/c2nc3ccccc3c(=O)n2Cc2ccccc2)c1	69.1*	-5.8	1.1	-1.9	4.6	-0.1	+
CCCCOC(=O)n1c(=S)oc2cc(Cl)ccc21	71.3*	-0.4	12.8	-3.2	2.3	-0.3	i
CCOC(=O)C1=C(CC)Nc2ccccc2N=C1NC(=O)c1ccc(S(=O)(=O)N(C)C)cc1	0.3	-11.3	16.5	-0.1	0.7	-0.1	·
C=CCSc1nc2ccsc2c(=O)n1-c1ccccc1	68.2*	-2.9	5.4	1.8	4.0	-1.0	i
CCCCOc1ccccc1Cn1c(=O)oc2ccc(C)cc21	79.4*	4.0	2.6	-3.8	2.1	-2.0	+
CCOC(=O)CSc1nc2ccccc2c(=O)n1-c1ccc(F)cc1	34.2	·	7.6	·	·	·	·
O=C(c1ccco1)N(CCC(c1ccccc1)c1ccco1)Cc1ccc(F)cc1 (stereo not given)	69.7*	10.6	3.9	·	2.6	0.3	+
COc1ccc(NC(=O)Cn2nnc(-c3ccccc3NS(=O)(=O)c3ccccc3)n2)cc1	-24.0	-1.2	8.3	-4.0	5.1	-1.0	·
Cc1ccc(C(C)C)c(OCCn2c(=O)oc3ccccc32)c1	61.0*	2.1	12.1	-1.0	2.7	-0.6	i
c1csc(-c2cnc3ccccc3n2)c1	3.1	-9.6	6.8	-5.1	4.8	1.8	·
COC(=O)c1cc(Br)c(=O)n(-c2nccs2)c1	65.2*	-20.6	24.9	-5.5	1.6	1.0	i
Brc1cnc2nc(SCc3nc4ccccc4[nH]3)[nH]c2c1	20.7	-3.0	4.1	·	·	-0.3	·
CCOC(=O)Cc1csc(NC(NC(=O)CC)(C(F)(F)F)C(F)(F)F)n1	65.2*	-2.0	9.8	0.7	4.4	-2.9	i
CCSc1nc2ccccc2n1Cc1ccccc1F	72.1*	-3.2	10.2	-7.8	3.4	0.2	+
Brc1cccc(-c2nnc(SCc3ccon3)n2-c2ccccc2)c1	52.4	-2.2	4.8	5.7	5.1	-6.5	i
Cc1ccc(S(=O)(=O)Oc2ccccc2/C=N/O)cc1	2.8	2.3	7.2	0.1	2.7	-2.4	·
COCC(=O)N1CCOc2nc3c(C)c(C)ccc3cc2C1	-25.5	·	·	·	·	·	·
C=C(C)COc1cccc(CN2CCC(NC(C)=O)(c3ccc(F)cc3)CC2)c1	-34.3	·	3.4	·	·	·	·
CCNc1ccc(C(=O)OCC)cc1NC(=O)c1cccc(S(=O)(=O)N(C)c2ccccc2)c1	4.5	-4.0	10.6	2.7	4.7	-3.8	·
CCOC(=O)c1c(CC(C)C)csc1N	71.9*	0.1	7.8	-1.9	3.2	0.1	i
COc1ccc2c(c1)C(=O)CC1(CCN(C(=O)C3CCCC3)CC1)O2	-36.9	·	5.8	·	·	·	·
CCOC(=O)c1c(NC(=O)CN2CCOCC2)sc(C(=O)NC)c1C	-0.2	-6.0	1.5	-0.4	2.7	·	·
CCC(CC)C(=O)NCCCn1c(-c2cccnc2C)cc2cccnc21	-1.8	·	6.6	·	·	·	·
Cc1ccc(N(C(=O)c2ccco2)C(C(=O)NC2CCCC2)c2ccco2)cc1C (stereo not given)	4.0	·	14.0	·	·	·	·
SMILES	EP2 mod	Tb hexokinase	EP2 antag	Efa HMGR inh	MT stabilizer	b-catenin transl	EP2 cAMP induct
CCOC(=O)Cc1csc(NC(=O)COc2ccc(C)cc2C(C)(C)C)n1	31.9	·	10.1	·	·	·	·
C=C(C)Cn1c(Cc2ccccc2)nc2ccccc21	24.9	·	4.6	·	·	·	·
CN(Cc1cc(Br)cc(Br)c1O)Cc1c(O)ccc2ccccc12	62.2*	·	35.1	·	·	·	i
O=C(Cn1nc(-c2cccs2)n(-c2ccncc2)c1=O)NC1CCCCC1	-22.6	·	·	·	·	·	·
CCOC(=O)Cn1c(=S)[nH]c2c(oc3ccc(Cl)cc32)c1=O	97.6*	-7.7	16.4	2.1	1.3	-0.5	i
COc1ccc(OC)c(NC(=O)CSc2nc3ccccc3c3nc4ccccc4n23)c1	23.3	-10.6	7.1	-2.0	5.4	-0.8	·
CCn1c(COc2ccc(C)cc2)nnc1SCC(=O)NCc1ccco1	13.1	-3.0	9.7	-1.7	3.9	0.7	·
CCc1c(C)sc2nc(C(C)C)n3c(=O)n(CC(=O)NC4CC4)nc3c12	-7.6	·	·	·	·	·	·
Cc1ccc2nc(N3C(=O)C(=O)/C(=C(\O)c4ccc(F)cc4)C3c3cccnc3)sc2c1 (stereo not given)	2.7	·	13.1	·	·	·	·
CCN(CC)c1ccc(N=Cc2ccc(N(CC)CC)cc2O)cc1	-10.0	-8.0	11.9	3.7	1.2	4.9	·
Cc1ccccc1-n1c(-c2cccnc2)n[nH]c1=S	16.7	-3.7	8.6	-0.5	3.9	-5.3	·
COC(=O)CSc1nc(-c2ccccc2)nc2ccc(F)cc12	35.8	-9.5	4.4	-7.0	1.0	1.2	·
COc1cc2c(cc1NC(=S)Nc1cccc(C(F)(F)F)c1)oc1ccccc12	-14.9	-19.8	4.1	-2.7	3.9	-4.2	·
C=CCSc1nc2ccccc2c(=O)n1Cc1ccccc1	71.5*	-3.1	9.9	-1.9	2.0	0.4	+
CCCCC(=O)Nc1nc(C)c(-c2csc(Nc3cc(Cl)ccc3OC)n2)s1	13.9	-13.1	7.5	-0.4	2.9	6.1	·
O=C(N/N=C\c1cccc(Cl)c1)c1n[nH]c2c1CCCC2	-15.3	-0.1	9.3	-3.8	4.7	-1.5	·
O=c1c2ccccc2nc(/C=C/c2ccccc2)n1CCc1ccccc1	80.1*	-1.5	7.3	2.3	2.6	-2.4	+
CCOC(=O)c1c(CC(C)C)csc1NC(=O)CCl	74.2*	6.9	·	-7.5	3.1	-2.8	i
Cc1cc(C)cc(C(=N)c2ccccc2Cc2cccc3ccccc23)c1	52.9	·	36.7	·	·	·	i
Cc1nc(N2N=C(c3ccc(Cl)cc3)CC2c2ccco2)sc1C(=O)N(C)C (stereo not given)	72.0*	-25.0	5.2	-1.4	3.4	-0.5	+
COc1cccc(OCC(=O)Nc2ccccc2-c2ccccc2)c1	70.4*	3.1	12.7	-2.6	1.6	3.0	+
